Assay [1] has as its system Vero. The assay can be described thus: Cytotoxic effect against vero cells. The assay is classed as cell-based. The settings on record: Chlorocebus sabaeus. Summed up:
(§1)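 Uninfected cells were cultured with or without drug: PHA-stimulated human PBM cells for 6 days, Vero cells for 3 days, CEM cells for 6 days. Cells were then counted with trypan blue. Compounds came from 40 mM DMSO stocks diluted in medium (final DMSO below 0.25%). IC50 was derived from a median effect plot.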

A short description of assay [2]: Cytotoxicity against uninfected PHA-stimulated peripheral blood mononuclear (PBM) cells. The settings on record: Homo sapiens. In kind it is cell-based. Summed up:
as §1

Assay [3] deals with Human immunodeficiency virus 1. Kind of assay: Effective concentration against HIV-1 strain LAV in human peripheral blood mononuclear (PBM) cells. In kind it is functional, organism-based. Summed up: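 Mitogen-stimulated human PBM cells infected with HIV-1 LAV at MOI 0.1 (set by limiting dilution in PBM cells). Compounds were added about 45 min after infection, diluted in medium from 40 mM DMSO stocks (final DMSO below 0.25%). Read-out was supernatant reverse transcriptase (RT) level. EC50 was taken from a median effect plot of dose-effect data.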

The test system of assay [4] is CCRF-CEM. The assay can be described thus: Cytotoxicity against uninfected PHA-stimulated CEM cells. The settings on record: Homo sapiens. The assay is classed as cell-based. In short, it runs like this: as §1
For assay [5], the system named is CCRF-CEM. The assay can be described thus: Effective concentration for inhibition of virus production in human CEM cells. The assay is classed as functional, cell-based.

Broadly, the pIC50 is the negative decadic logarithm of the IC50, by convention in mol/L. Higher therefore signals a low IC50. The term pEC50 denotes the EC50 on a negative log10 scale, so that one unit is a factor of ten. A lower pEC50 goes with a large EC50.

pEC50, pIC50: −log10 of the molar value.

`Nc1ccn([C@@H]2CO[C@H](CO)O2)c(=O)n1` [TROXACITABINE]: the negative logarithm of the IC50 (pIC50) in assay [1] was 7.00; in assay [2], under 5.00. This compound had a negative logarithm of the EC50 (pEC50) in assay [3] of 8.70.

As for `Nc1nc(O)c2ncn([C@@H]3CO[C@H](CO)O3)c2n1`, the pIC50 in assay [1] and in assay [2] was under 4.00 in each case. In assay [3], this compound gave a negative logarithm of the EC50 (pEC50) of 4.76.

As for `Nc1nc(N)c2ncn([C@@H]3CO[C@H](CO)O3)c2n1`, in assay [3], the negative logarithm of the EC50 (pEC50) is 7.85.

Consider `Nc1ccn([C@H]2CO[C@@H](CO)O2)c(=O)n1`, for which the pIC50 in assay [4] was 4.89; in assay [2], 4.21. In addition, the pEC50 in assay [5] is 8.05; in assay [3] it was 7.80.

On to `Nc1nc(O)c2ncn([C@H]3CO[C@H](CO)O3)c2n1`, for which the negative logarithm of the IC50 (pIC50) in assay [1] and in assay [2] was under 4.00 throughout. In assay [3], this compound had a negative-log EC50 (pEC50) of 3.99.

Turning to `Nc1nc(N)c2ncn([C@H]3CO[C@H](CO)O3)c2n1`, in assay [3], the negative-log EC50 (pEC50) is 4.38.

`Nc1nc(Cl)nc2c1ncn2[C@H]1CO[C@H](CO)O1`: the pEC50 in assay [3] was 5.90.

Turning to `Nc1ccn([C@H]2CO[C@H](CO)O2)c(=O)n1`, the negative logarithm of the IC50 (pIC50) is 4.77 in assay [1] and under 5.00 in assay [2]. In assay [3], this compound had a negative logarithm of the EC50 (pEC50) of 5.89.

In assay [2], `Cc1cn([C@H]2C[C@H](N=[N+]=[N-])[C@@H](CO)O2)c(=O)[nH]c1=O` [ZIDOVUDINE] gave a pIC50 of under 4.00.

Compound `Nc1nc(Cl)nc2c1ncn2[C@@H]1CO[C@H](CO)O1` had a pEC50 in assay [3] of 4.46.

The record behind these values is ChEMBL document CHEMBL1126602, “L-beta-(2S,4S)- and L-alpha-(2S,4R)-dioxolanyl nucleosides as potential anti-HIV agents: asymmetric synthesis and structure-activity relationships” (J Med Chem, 1993).
